High-throughput results deposited in PubChem BioAssay by several laboratories.
TRPC4 inh = inhibitors of mouse TRPC4 channel, primary screen, Fluo4 calcium, HEK293 TRPC4beta/mu-opioid cells. AID 2247, 2010. 0.39% of 300,000 active. B-score at 10 µM. Short transient receptor potential channel 4 (Mus musculus), Q9QUQ5. DAMGO-evoked Fluo4 calcium flux; stronger effect = lower value;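 active = B-score over 3 SD under the library average, no early fluorescence shift, positive overall ratio signal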
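Assay system: TRPC4beta/mu-opioid receptor HEK293 cell line; compound dosing: single concentration per test compound; detection: Fluo4 Ca2+ flux fluorescence; evaluation: per-well B score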
DSG3 Ab inh = inhibitors of pemphigus antibody binding to DSG3, primary screen, biochemical, bead-based, flow cytometry, scFv-GFP | DSG3-coupled beads, scFv-anti-DSG3-GFP binding; stronger effect = lower value | binding (percent of control), % at 10 µM | 0.48% of 310,000 active;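 active = binding more than 3 SD below its plate's average and above zero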;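 note: hits lower antibody fragment binding to DSG3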
TRPC6 inhibitor = mouse TRPC6 channel inhibitors, primary screen, cell-based, HEK293, membrane potential dye | Short transient receptor potential channel 6 (Mus musculus), Q61143 | AID 2553, 2010 | 1.1% of 310,000 active | ACh-evoked depolarization; stronger effect = lower value | B-score at 10 µM;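 active = B-score under library mean minus 3 SD, initial fluorescence not abnormally high, positive integrated signal ratio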;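 note: B-score derived from integrated fluorescence ratio over the kinetic read; more negative B-score means stronger inhibition of depolarization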
Target sequence (Q61143 whole entry, looked up): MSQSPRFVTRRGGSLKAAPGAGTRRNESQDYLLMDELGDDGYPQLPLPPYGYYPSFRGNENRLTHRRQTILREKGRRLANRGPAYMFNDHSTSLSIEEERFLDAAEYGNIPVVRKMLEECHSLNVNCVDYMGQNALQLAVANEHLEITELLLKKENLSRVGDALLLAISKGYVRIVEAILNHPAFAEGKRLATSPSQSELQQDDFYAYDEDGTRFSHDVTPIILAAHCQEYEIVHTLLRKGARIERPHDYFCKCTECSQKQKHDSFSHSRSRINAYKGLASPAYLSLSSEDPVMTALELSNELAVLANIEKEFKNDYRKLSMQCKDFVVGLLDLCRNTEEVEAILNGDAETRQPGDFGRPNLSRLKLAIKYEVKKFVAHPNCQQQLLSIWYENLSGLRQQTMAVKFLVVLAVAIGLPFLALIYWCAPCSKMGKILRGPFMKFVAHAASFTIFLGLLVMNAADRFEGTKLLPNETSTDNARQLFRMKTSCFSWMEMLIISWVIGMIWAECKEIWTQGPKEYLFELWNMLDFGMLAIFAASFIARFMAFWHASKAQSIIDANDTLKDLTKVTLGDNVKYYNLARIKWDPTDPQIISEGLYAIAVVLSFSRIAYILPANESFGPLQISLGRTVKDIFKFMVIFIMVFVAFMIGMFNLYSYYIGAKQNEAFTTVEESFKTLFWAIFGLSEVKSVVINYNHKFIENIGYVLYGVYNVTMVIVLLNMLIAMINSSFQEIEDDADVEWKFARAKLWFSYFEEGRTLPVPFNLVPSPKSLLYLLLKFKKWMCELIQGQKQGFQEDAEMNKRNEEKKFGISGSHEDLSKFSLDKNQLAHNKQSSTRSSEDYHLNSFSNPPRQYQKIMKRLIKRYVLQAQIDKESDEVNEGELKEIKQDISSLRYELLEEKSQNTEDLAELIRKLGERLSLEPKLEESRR
TRPC4 PAM = positive allosteric modulators of TRPC4, primary screen, cell-based, mouse TRPC4beta, HEK293 mu-opioid, Fluo-4 calcium. Short transient receptor potential channel 4 (Mus musculus), Q9QUQ5. DAMGO EC20, Fluo-4 Ca2+ flux; stronger effect = higher value. B-score at 10 µM. 0.42% of 310,000 active;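 active = B-score of calcium response area above 5 SD of library B-scores, with initial fluorescence ratio within 5 SD of library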
TRPC4 act = activators of mouse TRPC4 channel, primary screen, Fluo4 calcium, HEK293 TRPC4beta/mu-opioid cells; AID 2237, 2010; B-score at 10 µM; Fluo4 calcium fluorescence; stronger effect = higher value; 0.49% of 310,000 active;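 active = B-score above 5 SD of library B-scores, and initial fluorescence ratio not above library mean plus 5 SD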;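 note: positive B-score marks a calcium rise read as TRPC4 activation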
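Test system: HEK293 cells stably co-expressing mouse TRPC4beta and mu-opioid receptor | Schedule: Fluo4 dye loading 45 min at room temperature, 110 s recording | Measured by: Kinetic Fluo4 calcium fluorescence, 5 s baseline at 1 Hz | Evaluation: B score of integrated ratio | Controls: Buffer (low) and maximal DAMGO (high)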
TRPC6 activator = mouse TRPC6 channel activators, primary screen, cell-based, HEK293, membrane potential dye | Short transient receptor potential channel 6 (Mus musculus), Q61143 | B-score at 10 µM | 0.13% of 310,000 active | HEK293-TRPC6 membrane potential dye fluorescence; stronger effect = higher value;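 active = B-score of the integrated fluorescence ratio above library mean plus 3 SD, and starting fluorescence ratio within library mean plus 5 SD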;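 note: higher score means more depolarization so channel activation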
HEK293 MPD ctr = parental HEK293 membrane potential modulation, confirmation, counter-screen for TRPC6 modulator project, cell-based | membrane potential signal change, % at 10 µM | membrane potential dye fluorescence | 51% of 2,400 active | shares compounds with TRPC6 inhibitor | AID 488924, 2010;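 active = membrane potential signal moves up or down beyond 5 SD from buffer-only wells, on both duplicate plates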
HEK293 MPD ctr 2 = parental HEK293 nonspecific activity of TRPC6 modulators, second screen | inhibition, % at 10 µM | 14% of 2,400 active | shares compounds with TRPC6 inhibitor | membrane potential dye fluorescence; after compound, maximal acetylcholine stimulation | AID 488926;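 active = membrane potential signal drops by more than 5 SD from the mean control signal, in both duplicate plates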
TRPC4/MOR mod = TRPC4 modulation by TRPC6 hit compounds, confirmation, selectivity assay for TRPC6 modulator project, cell-based, HEK293 TRPC4/mu-opioid, membrane potential dye, mouse; shares compounds with TRPC6 inhibitor; membrane potential fluorescence; percent change from control (negative = decrease, positive = increase), % at 10 µM; 69% of 2,400 active; AID 488927, 2010;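 active = membrane potential signal moved up or down beyond 5 SD of buffer control wells, in both duplicate plates, actives on both sides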
TRPC4/MOR inh 2 = mouse TRPC4 off-target activity of TRPC6 modulators, second screen | shares compounds with TRPC6 inhibitor | HEK293 TRPC4/mu-opioid, membrane potential dye fluorescence; stimulated with maximal-effect DAMGO | inhibition, % at 10 µM | 55% of 2,400 active | AID 488928;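 active = drop in membrane potential signal beyond 5 SD of the control wells in both duplicate plates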;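 note: TRPC4 counter screen for TRPC6 hits run under conditions tuned for TRPC6 not TRPC4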
TRPC6 block conf = mouse TRPC6 channel inhibitors, confirmation, HEK293 cells, membrane potential dye, duplicate. inhibition, % at 10 µM. shares compounds with TRPC6 inhibitor. 43% of 3,300 active. ACh-evoked depolarization;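 active = fluorescence ratio falls more than 5 SD below the full-stimulation control mean, in both duplicate runs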;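 note: integrated fluorescence ratio of peak minus minimum over baseline after agonist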
TRPC6 act confirm = mouse TRPC6 channel activators, confirmation, HEK293 cells, membrane potential dye, duplicate | shares compounds with TRPC6 inhibitor | HEK293-TRPC6 membrane potential dye fluorescence, FDSS | activation, % at 10 µM | 11% of 2,800 active;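 active = ratio signal rise beyond 5 SD above unstimulated control wells' mean, seen in both duplicate runs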
A number is an active result; - = inactive; . = no result given; + = active, no number. In the library only some 2.5% were active in any assay of this set; here they are far more common.

SMILES	TRPC4 inh	DSG3 Ab inh	TRPC6 inhibitor	TRPC4 PAM	TRPC4 act	TRPC6 activator	HEK293 MPD ctr	HEK293 MPD ctr 2	TRPC4/MOR mod	TRPC4/MOR inh 2	TRPC6 block conf	TRPC6 act confirm
CCOC(=O)SC1=N/C(=C\c2ccc(N(C)C)cc2)C(=O)S1	-	-	-5.99	-	-	11.7	-	-	12.5%	-	-	-
COc1ccc(-c2nnc3sc(C4CCCCC4)nn23)cc1OC	-	-	-	-	-	13	144%	-	40%	-	-	86%
Cc1ccc2nc(C)cc(C(=O)NC3CCCCCC3)c2c1	.	-	.	.	.	.	.	.	.	.	.	.
Cc1cc(=O)oc2c(C)c(OCC(=O)NCCCn3ccnc3)ccc12	-	-	-6.6	-	-	-	-192%	-	-32%	30%	-	-
COC(=O)c1cc(S(=O)(=O)Nc2cccc(-c3cnco3)c2)oc1C	-	-	-	-	-	-	.	.	.	.	.	.
COc1ccc(C(=O)NNC(=O)c2ccc(C(C)(C)C)cc2)cc1	-	-	-	-	-	-	.	.	.	.	.	.
CSc1ccccc1NC(=O)NCCCl	-	-	-	-	-	-	.	.	.	.	.	.
O=C(Nc1scc(-c2ccc(Br)cc2)c1C(=O)O)c1ccccc1F	-	-	-5.26	-	-	-	-	-	-	39.5%	54.0%	-
CCN1CCN(c2cc(C)c3cc(NC(=S)N4CCN(c5ccccc5)CC4)ccc3n2)CC1	-	-	-	-	-	-	.	.	.	.	.	.
Fc1ccc(CNCCC(Cc2ccccc2)c2ccco2)cc1 (configuration not stated)	-	-	-	-	-	-	.	.	.	.	.	.
COc1ccc(CCNC(=O)C2CCN(Cc3nc(-c4cccc(Cl)c4)oc3C)CC2)cc1OC	-	-	-7.3	-	-	-	-	-	-	75%	-	-
Cc1ccc(S(=O)(=O)Nc2nc3ccccc3nc2NCC2CCCO2)c(C)c1 (configuration not stated)	-	-	-	-	-	14	-	-	-	-	-	-
CCN(CC)CCN(C(=O)Cn1nnc(-c2ccc(C)o2)n1)C(C(=O)NC1CCCC1)c1ccc(F)cc1 (configuration not stated)	-	-	-	-	-	30	343%	-	68%	44%	-	192%
CC(C)CN1CCN(Cc2cccn2-c2cccnc2)CC1CCO (configuration not stated)	-	-	-	-	-	-	.	.	.	.	.	.
